Measured values taken from the EternaBench riboswitch data.

Tested on: MS2 coat protein
Experiment: apparent Kd, MS2 coat protein; higher = weaker binding; RNA-MaP array; theophylline 2 mM where present
Outline: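 The apparent Kd is the median of filtered binding-curve fits, one per cluster, to green signal normalised to red-channel RNA signal and control-cluster median Fmax. The clusters were on Illumina sequencing chips, and stalled E. coli RNA polymerase had transcribed the designs on them. Titration used SNAP-549-labelled MS2 coat protein from 0.7 or 1.5 nM, doubling to 3 µM, without and then with constant ligand, in 100 mM Tris-HCl pH 7.5, 80 mM KCl, 4 mM MgCl2, BSA, DTT, yeast tRNA and Tween-20.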

[1] = designed as: ON switch for theophylline, no ligand
[2] = ligand present: theophylline, designed as: ON switch for theophylline
[3] = designed as: OFF switch for theophylline, no ligand
[4] = ligand present: theophylline, designed as: OFF switch for theophylline

UCGUGAGUUUCGGAUACCAGUGUUGUCGAUACAUGAGGAUCACCCAUGUUAGAGGAUGUACACCCUUGGCAGCCGGCUGUGGCGG
apparent Kd [1]: 18.6 nM
apparent Kd [2]: 11.3 nM

ACUCGGUGUUUGUUGCUCCGAGUACGUGAUACCAGUUAAUUUUAUGGCCCUUGGCAGCAUGGGACAUGAGGAUCACCCAUGUUUA
apparent Kd [1]: 375 nM
apparent Kd [2]: 396 nM

AGAUUACAUGUUUUAAUAAGAUAAACUGAUACCAGUGUAUAUAUUCACCCUUGGCAGCAGCAACAUGAGGAUCACCCAUGUAUUA
apparent Kd [1]: 16 nM
apparent Kd [2]: 15.2 nM

GAUGAUAUUGCAGAUACCAGACACAUGAGGAUCACCCAUGUCGUUGGGUCGCUGGGUCGUGUCCCUUGGCAGCUGCGAUAUCAUC
apparent Kd [3]: 30.7 nM
apparent Kd [4]: 263 nM

ACAUGAGGGAUGGAUACCAGCGACAUGAGGAUCACCCAUGUAUGAGGAUCAGCCAUGUUAUGCCCUUGGCAGCCACGAACAUCAG
apparent Kd [3]: 26.6 nM
apparent Kd [4]: 226 nM

AAUAACAUGAGGAUCACCCAUGUAAAAGAUACCAGAGUGAUGAUCCUCCCUUGGCAGCUUAACGCUGAUUGAUUACAAUCAGCGA
apparent Kd [1]: 57.6 nM
apparent Kd [2]: 173 nM

CCUCAUGUGGUGCUGCACAUGAGAGGUGAUACCAGCAUCGAAAGAUGCCCUUGGCAGCACCAACAUGAGGAUCACCCAUGUAAUA
apparent Kd [1]: 57.4 nM
apparent Kd [2]: 135 nM

GCAAUAACGAUUGAUACCAGCAUGUUAACAUGAGGAUCACCCAUGUUAAGGAUAACAUAAUGCCCUUGGCAGCAACGGAAAGCCG
apparent Kd [1]: 24.3 nM
apparent Kd [2]: 14 nM

AUGUCGUUGAAUAUAGCGGCUUGGUGUGAUACCAGAAUGAUCUAAUUCCCUUGGCAGCAUUACAUGAGGAUCACCCAUGUUCAGG
apparent Kd [1]: 24 nM
apparent Kd [2]: 23.9 nM

UGUAUGUGAUCUGAUACCAGUCCCUUGGCAGCAACAUGAGGAUCACCCAUGUAGAUACCAGACCCUUGGCAGCAGAUCGCAUACU
apparent Kd [1]: 9.06 nM
apparent Kd [2]: 8.27 nM

AUUAUCAUGGUCAUAUAUAUUUCGUCAGAUACCAGACUAGAUAUAGUCCCUUGGCAGCUGUUACAUGAGGAUCACCCAUGUUAUA
apparent Kd [3]: 116 nM

GACAUGAGGAUAGAUACCAGCGACAUGAGGAUCACAUGAGGAUCACCCAUGUGUAGUAUACGCCCUUGGCAGCUAACAUGAGGAU
apparent Kd [1]: 108 nM
apparent Kd [2]: 94 nM

AGGCAGUAGGUGAUCCACUGCCAAGGUGAUACCAGCAUCGAAAGAUGCCCUUGGCAGCACCAACAUGAGGAUCACCCAUGUAAUA
apparent Kd [1]: 108 nM
apparent Kd [2]: 663 nM

CGACUACAGCGUGAUACCAGUGACAGAUACCAGUCUAGACAUGAGGAUCACCCAUGUACGCGCCCUUGGCAGCACACUAGAUCGA
apparent Kd [1]: 89.4 nM
apparent Kd [2]: 49.9 nM

GAGCUGAUGUAGAGUGGAUAUCCUUGAGAUACCAGUACAGAAAUGUACCCUUGGCAGCUCUUCUUUACAUGAGGAUCACCCAUGU
apparent Kd [3]: 13.1 nM
apparent Kd [4]: 17.5 nM

AUACCUAAUGUUACGUUUUCCUUUUCAGAUACCAGACUUUACGUUGUCCCUUGGCAGCUGUAUUACAUGAGGAUCACCCAUGUUG
apparent Kd [1]: 22 nM
apparent Kd [2]: 29.7 nM

CUCGAGUUAUGAGAUACCAGACUAUAGUUUACAUGAGGAUCACCCAUGUUAUGGGUGGUAGUCCCUUGGCAGCUCAUAUGUUUAA
apparent Kd [3]: 225 nM
apparent Kd [4]: 812 nM

UCCUUAGAUACUGAUACCAGACUACAGUAAACAUGAGGAUCACCCAUGUUUGAUCACUAAGUCCCUUGGCAGCAGGUACAUGGGA
apparent Kd [1]: 11.3 nM
apparent Kd [2]: 9.08 nM

UCGCUCGCCGGAAGGCGAGCGAGUUGCGAUACCAGCCCGGAAACGGGCCCUUGGCAGCGCACAUGAGGAUCACCCAUGUCAUGUU
apparent Kd [3]: 19.4 nM
apparent Kd [4]: 26.2 nM

CGAGUCCGCUGAUGGGCUAAGUCAGGUGAUACCAGCCACUCCCGCGGCCCUUGGCAGCACAUGAGGAUCACCCAUGUAGGGCUUG
apparent Kd [3]: 19.6 nM
apparent Kd [4]: 338 nM

ACGUCCAGGUUAAUCGUGGACAUGGUCGAUACCAGUAUUUUAAUCUACCCUUGGCAGCGACAUGAGGAUCACCCAUGUGCGAUGA
apparent Kd [3]: 12.5 nM
apparent Kd [4]: 23.4 nM

AUAACAUGAGGAUCACCCAUGUUGAGUGAUACCAGACUAUGUAAUGUCCCUUGGCAGCACAAGUAAAGUUAUAAAUAAUGAUAGA
apparent Kd [1]: 57.2 nM
apparent Kd [2]: 25.1 nM

AAUAACAUGAGGAUCACCCAUGUAAAAGAUACCAGAGUGAUGAUCCUCCCUUGGCAGCUUAAUAACGCUAUUGGAAACAAUAGCG
apparent Kd [1]: 78.2 nM
apparent Kd [2]: 122 nM

ACGUCUCGUUUACUCGUGGGUUAGCUCGAUACCAGUAUUCAAACUUACCCUUGGCAGCGACAUGAGGAUCACCCAUGUGCGAAGA
apparent Kd [3]: 16.4 nM
apparent Kd [4]: 54.9 nM

AGUACUCGAACGGAUACCAGCCGGACAUGAGGAUCACCCAUGUCCUACCAUGGUUCGGUUGGCCCUUGGCAGCCGUUCGUGUACA
apparent Kd [1]: 225 nM
apparent Kd [2]: 20.2 nM

ACAUGAGGAUCACCCAUGUAAGGUCUUGAUACCAGACGAGAAGUAGUCCCUUGGCAGCAAAUACGUGAGGGUCACACAUGUGUAA
apparent Kd [3]: 23 nM
apparent Kd [4]: 46 nM

AUUAAUUGUCGUGAUACCAGACAUACAUGAGGAUCACCCAUGUUAAGUAACAUUUUUUAUGUCCCUUGGCAGCACUUUUUAAUUA
apparent Kd [1]: 19.4 nM
apparent Kd [2]: 11.5 nM

GCACCAGGUACGGAUACCAGACUCUGCCGAUUGGGUGAACAUGAGGAUCACCCAUGUUAGGUCCCUUGGCAGCCGUACCUGGUGC
apparent Kd [3]: 28.3 nM
apparent Kd [4]: 487 nM

ACGUCCCGUUUACUCGUGGGUUAGGUCGAUACCAGUAUUCAAACUUACCCUUGGCAGCGACAUGAGGAUCACCCAUGUGCGAAGA
apparent Kd [3]: 17.6 nM
apparent Kd [4]: 99.5 nM

ACAUGAGGAUCACCCAUGUUCCUCAUUGAUACCAGUGAAUUUAGACGCCCUUGGCAGCGAGUUUUUUUAUAAGUUUUUUUUUUUU
apparent Kd [3]: 665 nM
apparent Kd [4]: 1160 nM

CAAACAUGAGGAUCACCCAUGUAAUCAGAUACCAGUGACGAAAGUCACCCUUGGCAGCUGAGUACAUAUUGGCAGAGGUGUUUGA
apparent Kd [3]: 67 nM
apparent Kd [4]: 75 nM

UCGACAGUGAACGAUACCAGCGUCACGUGGCCGGUGGUCACAUGAGGAUCACCCAUGUAACGCCCUUGGCAGCGUGCACGUAUCC
apparent Kd [3]: 26.1 nM
apparent Kd [4]: 184 nM

CAGAACAUGAGGAUCACCCAUGUCAGGGAUACCAGCUCAGACAUGGGCCCUUGGCAGCUCUGUGGCUGACGAAAGUCAGCAUCUG
apparent Kd [1]: 60.8 nM
apparent Kd [2]: 185 nM

GCACUACAUGAGGAUCACCCAUGUGCAGAUACCAGAGGUGUAUGCCUCCCUUGGCAGCUGCGUCGCUCUGGAAGCCUAUUGGUUU
apparent Kd [1]: 15.6 nM
apparent Kd [2]: 20.9 nM

UGACAUUGCUCAGAUACCAGACAUGAGGAUCACCCAUGUGCCAACGUACAAAUAAUAAAUGUCCCUUGGCAGCUGAGCAAUGUCU
apparent Kd [3]: 11.4 nM
apparent Kd [4]: 35 nM
